Here are results for 2 molecules from paper PMC8265689 (Journal of the American Chemical Society, 2021).

The subject of data set [1] is DU-145 cells. Nature of the data set: DU-145 viability. Type of data set: cell-based, human. The conditions noted are these: 5 μM, vinblastine 0–5 nM, blue light, Figure 7C. The essentials: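 DU-145 cells (7000/well) were grown overnight, then given test compound (5 μM, 1% DMSO) in octuplicate for 1 h at 37 °C. Medium was replaced with vinblastine (5 nM; 2.5 or 5 nM in one set) or vehicle. Plates received blue LED light (460–470 nm, 20 min, 56 J/cm²) or were kept dark, then 72 h. MTT read at 570 nm, blank-normalized, as percent of vehicle control.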

Data set [2] has as its system DU-145 cells. Nature of the data set: Chou–Talalay synergy determination with vinblastine. The conditions noted are these: light conditions. Type of data set: cell-based, human. In a few lines:
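DU-145 cells (7000/well, DMEM with 10% FBS and penicillin/streptomycin) were grown overnight (16 h, 37 °C, 5% CO₂). They were pretreated 1 h with test compound (10–1 μM) or vehicle (1% DMSO), then switched to vinblastine (10–0.5 nM) or vehicle, in quadruplicate. Blue light 460–470 nm for 20 min, then 72 h. MTT read at 570 nm, blank-subtracted, as percent effect. Chou–Talalay EC50 and CI computed per combination.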

The conditions of data set [3]: in MeOH, used as standard; cited from earlier work.

On to “[Ru(tpy)(Me2dppn)(py)](PF6)2 [Compound 27, reference compound]”, for which the “synergy with vinblastine (viability)” value with DU-145 cells [1] is listed as “does not”. In addition, in the data set on DU-145 cells [2], the “synergism with vinblastine (Chou–Talalay)” value was “weaker synergism”.

For the molecule `[Ru+2].c1ccc(-c2ccccn2)nc1.c1ccc(-c2ccccn2)nc1.c1ccc(-c2ccccn2)nc1` [[Ru(bpy)3]^2+], in data set [3], the “Quantum yield of singlet oxygen production (ΦΔ)” value is 0.81.
